From ChEMBL document CHEMBL4689842, “EUbOPEN Chemogenomics Library wave 1” (2021)

Legend:
Assay type in all cases: toxicity, cell-based
Fibroblast = experiment: Multiplex assay against human fibroblast
How it was run: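 Hoechst33342, BioTracker Green Microtubule Cytoskeleton Dye, MitoTracker Red and Annexin V Alexa Fluor 680 were added to live cells at seeding, and imaging on a CQ1 microscope at 37°C and 5% CO2 followed compound addition. Gating by CellPathfinder machine learning separated cells into Hoechst high-intensity objects or normal cells, then normal cells into healthy, pyknosed or fragmented nuclei, then pyknosed cells into mitotic or apoptotic. Per cents of healthy-nucleus cells are reported for the tubulin, mitochondrial-mass and membrane-permeability phenotypes.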

U2OS = experiment: Incucyte cell viability with U2OS; settings: human, 10 µM, compound concentration 10 uM; note: filed as whole numbers so only -1 and 0 and 1 occur
HEK-293T = experiment: Incucyte cell viability with HEK293T; settings: human, 10 µM, compound concentration 10 uM; note: filed as whole numbers so only -1 and 0 and 1 occur
[1] = 12 h, 1 µM, compound concentration 1 uM, replicate 1
[2] = 12 h, 1 µM, compound concentration 1 uM, replicate 2
[3] = 12 h, 10 µM, compound concentration 10 uM, replicate 1
[4] = 12 h, 10 µM, compound concentration 10 uM, replicate 2
[5] = 24 h, 1 µM, compound concentration 1 uM, replicate 1
[6] = 24 h, 1 µM, compound concentration 1 uM, replicate 2
[7] = 24 h, 10 µM, compound concentration 10 uM, replicate 1
[8] = 24 h, 10 µM, compound concentration 10 uM, replicate 2
[9] = 48 h, 1 µM, compound concentration 1 uM, replicate 1
[10] = 48 h, 1 µM, compound concentration 1 uM, replicate 2
[11] = 48 h, 10 µM, compound concentration 10 uM, replicate 1
[12] = 48 h, 10 µM, compound concentration 10 uM, replicate 2
[13] = 6 h, replicate number 1, timepoint 6 hours
[14] = 12 h, replicate number 1, timepoint 12 hours
[15] = 18 h, replicate number 1, timepoint 18 hours
[16] = 24 h, replicate number 1, timepoint 24 hours

C[C@@H](Oc1cc(-n2cnc3ccc(CN4CCN(C)CC4)cc32)sc1C(N)=O)c1ccccc1C(F)(F)F [GSK-461364]
Population Apoptotic (%) (Fibroblast; [1]): 75% | Population Fragmented Nuclei (%) (Fibroblast; [1]): 30% | Population Healthy Nuclei (%) (Fibroblast; [1]): 36% | Population Hoechst High Intensity Objects (%) (Fibroblast; [1]): 14% | Population Membrane Permeable-Phenotype (%) (Fibroblast; [1]): 34% | Population Mitochondria Different-Phenotype (%) (Fibroblast; [1]): 11% | Population Mitotic Cells (%) (Fibroblast; [1]): 25% | Population Normal (%) (Fibroblast; [1]): 85% | Population Pyknosed Nuclei (%) (Fibroblast; [1]): 33% | Population Tubulin-Different-Phenotype (%) (Fibroblast; [1]): 69% | Population Apoptotic (%) (Fibroblast; [2]): 12% | Population Fragmented Nuclei (%) (Fibroblast; [2]): 12% | Population Healthy Nuclei (%) (Fibroblast; [2]): 71% | Population Hoechst High Intensity Objects (%) (Fibroblast; [2]): 4% | Population Membrane Permeable-Phenotype (%) (Fibroblast; [2]): 12% | Population Mitochondria Different-Phenotype (%) (Fibroblast; [2]): 35% | Population Mitotic Cells (%) (Fibroblast; [2]): 87% | Population Normal (%) (Fibroblast; [2]): 95% | Population Pyknosed Nuclei (%) (Fibroblast; [2]): 16% | Population Tubulin-Different-Phenotype (%) (Fibroblast; [2]): 30% | Population Apoptotic (%) (Fibroblast; [3]): 78% | Population Fragmented Nuclei (%) (Fibroblast; [3]): 29% | Population Healthy Nuclei (%) (Fibroblast; [3]): 40% | Population Hoechst High Intensity Objects (%) (Fibroblast; [3]): 25% | Population Membrane Permeable-Phenotype (%) (Fibroblast; [3]): 21% | Population Mitochondria Different-Phenotype (%) (Fibroblast; [3]): 47% | Population Mitotic Cells (%) (Fibroblast; [3]): 21% | Population Normal (%) (Fibroblast; [3]): 74% | Population Pyknosed Nuclei (%) (Fibroblast; [3]): 30% | Population Tubulin-Different-Phenotype (%) (Fibroblast; [3]): 90% | Population Apoptotic (%) (Fibroblast; [4]): 40% | Population Fragmented Nuclei (%) (Fibroblast; [4]): 13% | Population Healthy Nuclei (%) (Fibroblast; [4]): 55% | Population Hoechst High Intensity Objects (%) (Fibroblast; [4]): 9% | Population Membrane Permeable-Phenotype (%) (Fibroblast; [4]): 71% | Population Mitochondria Different-Phenotype (%) (Fibroblast; [4]): 100% | Population Mitotic Cells (%) (Fibroblast; [4]): 59% | Population Normal (%) (Fibroblast; [4]): 90% | Population Pyknosed Nuclei (%) (Fibroblast; [4]): 31% | Population Tubulin-Different-Phenotype (%) (Fibroblast; [4]): 100% | Population Apoptotic (%) (Fibroblast; [5]): 70% | Population Fragmented Nuclei (%) (Fibroblast; [5]): 31% | Population Healthy Nuclei (%) (Fibroblast; [5]): 44% | Population Hoechst High Intensity Objects (%) (Fibroblast; [5]): 17% | Population Membrane Permeable-Phenotype (%) (Fibroblast; [5]): 12% | Population Mitochondria Different-Phenotype (%) (Fibroblast; [5]): 25% | Population Mitotic Cells (%) (Fibroblast; [5]): 29% | Population Normal (%) (Fibroblast; [5]): 82% | Population Pyknosed Nuclei (%) (Fibroblast; [5]): 24% | Population Tubulin-Different-Phenotype (%) (Fibroblast; [5]): 80% | Population Apoptotic (%) (Fibroblast; [6]): 50% | Population Fragmented Nuclei (%) (Fibroblast; [6]): 14% | Population Healthy Nuclei (%) (Fibroblast; [6]): 68% | Population Hoechst High Intensity Objects (%) (Fibroblast; [6]): 4% | Population Membrane Permeable-Phenotype (%) (Fibroblast; [6]): 18% | Population Mitochondria Different-Phenotype (%) (Fibroblast; [6]): 35% | Population Mitotic Cells (%) (Fibroblast; [6]): 50% | Population Normal (%) (Fibroblast; [6]): 95% | Population Pyknosed Nuclei (%) (Fibroblast; [6]): 17% | Population Tubulin-Different-Phenotype (%) (Fibroblast; [6]): 28% | Population Apoptotic (%) (Fibroblast; [7]): 60% | Population Fragmented Nuclei (%) (Fibroblast; [7]): 35% | Population Healthy Nuclei (%) (Fibroblast; [7]): 42% | Population Hoechst High Intensity Objects (%) (Fibroblast; [7]): 43% | Population Membrane Permeable-Phenotype (%) (Fibroblast; [7]): 35% | Population Mitochondria Different-Phenotype (%) (Fibroblast; [7]): 54% | Population Mitotic Cells (%) (Fibroblast; [7]): 40% | Population Normal (%) (Fibroblast; [7]): 56% | Population Pyknosed Nuclei (%) (Fibroblast; [7]): 22% | Population Tubulin-Different-Phenotype (%) (Fibroblast; [7]): 78% | Population Apoptotic (%) (Fibroblast; [8]): 82% | Population Fragmented Nuclei (%) (Fibroblast; [8]): 10% | Population Healthy Nuclei (%) (Fibroblast; [8]): 47% | Population Hoechst High Intensity Objects (%) (Fibroblast; [8]): 6% | Population Membrane Permeable-Phenotype (%) (Fibroblast; [8]): 90% | Population Mitochondria Different-Phenotype (%) (Fibroblast; [8]): 100% | Population Mitotic Cells (%) (Fibroblast; [8]): 17% | Population Normal (%) (Fibroblast; [8]): 93% | Population Pyknosed Nuclei (%) (Fibroblast; [8]): 41% | Population Tubulin-Different-Phenotype (%) (Fibroblast; [8]): 100% | Population Apoptotic (%) (Fibroblast; [9]): 70% | Population Fragmented Nuclei (%) (Fibroblast; [9]): 42% | Population Healthy Nuclei (%) (Fibroblast; [9]): 44% | Population Hoechst High Intensity Objects (%) (Fibroblast; [9]): 21% | Population Membrane Permeable-Phenotype (%) (Fibroblast; [9]): 20% | Population Mitochondria Different-Phenotype (%) (Fibroblast; [9]): 8% | Population Mitotic Cells (%) (Fibroblast; [9]): 30% | Population Normal (%) (Fibroblast; [9]): 78% | Population Pyknosed Nuclei (%) (Fibroblast; [9]): 13% | Population Tubulin-Different-Phenotype (%) (Fibroblast; [9]): 76% | Population Apoptotic (%) (Fibroblast; [10]): 25% | Population Fragmented Nuclei (%) (Fibroblast; [10]): 31% | Population Healthy Nuclei (%) (Fibroblast; [10]): 62% | Population Hoechst High Intensity Objects (%) (Fibroblast; [10]): 12% | Population Membrane Permeable-Phenotype (%) (Fibroblast; [10]): 18% | Population Mitochondria Different-Phenotype (%) (Fibroblast; [10]): 11% | Population Mitotic Cells (%) (Fibroblast; [10]): 75% | Population Normal (%) (Fibroblast; [10]): 87% | Population Pyknosed Nuclei (%) (Fibroblast; [10]): 5% | Population Tubulin-Different-Phenotype (%) (Fibroblast; [10]): 34% | Population Apoptotic (%) (Fibroblast; [11]): 90% | Population Fragmented Nuclei (%) (Fibroblast; [11]): 52% | Population Healthy Nuclei (%) (Fibroblast; [11]): 31% | Population Hoechst High Intensity Objects (%) (Fibroblast; [11]): 45% | Population Membrane Permeable-Phenotype (%) (Fibroblast; [11]): 22% | Population Mitochondria Different-Phenotype (%) (Fibroblast; [11]): 45% | Population Mitotic Cells (%) (Fibroblast; [11]): 9% | Population Normal (%) (Fibroblast; [11]): 54% | Population Pyknosed Nuclei (%) (Fibroblast; [11]): 15% | Population Tubulin-Different-Phenotype (%) (Fibroblast; [11]): 68% | Population Apoptotic (%) (Fibroblast; [12]): 75% | Population Fragmented Nuclei (%) (Fibroblast; [12]): 39% | Population Healthy Nuclei (%) (Fibroblast; [12]): 58% | Population Hoechst High Intensity Objects (%) (Fibroblast; [12]): 38% | Population Membrane Permeable-Phenotype (%) (Fibroblast; [12]): 5% | Population Mitochondria Different-Phenotype (%) (Fibroblast; [12]): 27% | Population Mitotic Cells (%) (Fibroblast; [12]): 25% | Population Normal (%) (Fibroblast; [12]): 61% | Population Pyknosed Nuclei (%) (Fibroblast; [12]): 2% | Population Tubulin-Different-Phenotype (%) (Fibroblast; [12]): 84% | Growth Rate (U2OS; [13]): 1 | Growth Rate (U2OS; [14]): 0 | Growth Rate (U2OS; [15]): 0 | Growth Rate (U2OS; [16]): 0 | Growth Rate (HEK-293T; [13]): 0 | Growth Rate (HEK-293T; [14]): 0 | Growth Rate (HEK-293T; [15]): 0 | Growth Rate (HEK-293T; [16]): 0
